According to PubChem BioAssay AID449754 (Broad Institute, 2010):
Results filed as inconclusive are left out. The source made the active and inactive calls.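 How the source made its calls: active means compounds whose fitted caspase activation AC50 is no more than tenfold above the top tested dose; inconclusive means flat fit with 30 to 70% activity, or a failed fit; inactive means the rest.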

Test system: MEF Bax/Bak KO A1-BIM, caspase-Glo luminescence, 3 h
Experiment: caspase signal in Bax-Bak null A1-BIM cells – cell-based, Bax-Bak knockout MEF, A1-2A-BIM, luminescence, counter-screen for A1 inhibitor project, dose response (AID 449754);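 further: counterscreen where caspase activation signals off-target toxicity not A1 inhibition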
Method in brief: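 Material: Bax/Bak-knockout mouse embryonic fibroblasts expressing A1-2A-BIM | Quantity: 2500 cells per well, seeded one day before compound | Buffer or medium: RPMI-1640, 10% FBS | Incubation: 3 h compound at 37 °C, 1 h detection at RT | Signal: CaspaseGlo luminescence, reagent diluted 1:1 in 50 mM HEPES | Evaluation: Caspase activity from luminescent signal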

| Compound | AC50 |
| --- | --- |
| O=C(NCc1ccccc1Br)c1cccc2c1C(=O)c1ccc(-c3ccc(OC(F)(F)F)cc3)cc1S2(=O)=O | > 35 µM (inactive) |
| CC(=O)Nc1sc(N/N=C\c2cccc(Cl)c2)nc1-c1cccs1 | > 35 µM (inactive) |
| CC(=O)OC(C)(C)/C=C/C(=O)C(C)(O)C1[C@H](O)C[C@@]2(C)C3CC=C4C(CC[C@@H](O)C4(C)C)[C@]3(CO)C(=O)C[C@]12C (stereo partly drawn) | > 35 µM (inactive) |
| COc1ccc(NC(=O)CSc2nc3ccc(Nc4nc(N5CCOCC5)nc(N5CCOCC5)n4)cc3s2)cc1 | > 35 µM (inactive) |
| COc1cc(/C=C(/C#N)C(=O)Nc2ccc(Cl)cc2)ccc1Oc1nc(Cl)ncc1F | > 35 µM (inactive) |
| CCOc1cc(/C=N/Nc2cc(C)nc(-n3nc(C)cc3C)n2)ccc1O | > 35 µM (inactive) |
| CCOc1cc(C(=O)CSc2nnc(CNc3ccc(Cl)cc3)o2)ccc1NC(=O)CC | 17.6 µM |
| COc1cc(/C=C(/C#N)c2nc3ccccc3[nH]2)ccc1OCC(=O)Nc1ccccc1C(C)C | > 35 µM (inactive) |
| CC(C)N=c1scc(-c2ccco2)n1/N=C/c1ccc(O)c(O)c1 | > 35 µM (inactive) |
| CC(C)(C)[C@H](N)C(=O)N[C@H]1CCC2C3CC=C4C[C@@H](O)CC[C@]4(C)C3CC[C@@]21C (stereo partly drawn) | > 35 µM (inactive) |
| O=C(N/C=N/OCc1ccc(Cl)cc1Cl)NOCc1ncc(C(F)(F)F)cc1Cl | > 35 µM (inactive) |
| COc1cc2c(cc1NC(=O)COC(=O)/C=C/c1ccccc1)oc1ccccc12 | > 35 µM (inactive) |
| CCOc1ccc(N2C(=O)/C(=C\c3ccc(O)c(OC)c3)S(=O)(=O)C2c2cccc([N+](=O)[O-])c2)cc1 (stereo not drawn) | > 35 µM (inactive) |
| O=C(NCCc1ccccc1)C(c1cccs1)N(C(=O)CCl)c1ccc(Cl)cc1 (stereo not drawn) | 6.03 µM |
| Cn1c(=NC(=O)CCl)sc2ccccc21 | > 35 µM (inactive) |
| COc1ccc(S(=O)(=O)N2CC(O)CC2C(=O)OCC(=O)Nc2ccc(Cl)cn2)cc1 (stereo not drawn) | > 35 µM (inactive) |
| CCn1c(Cl)c(C=O)s/c1=N\S(=O)(=O)c1ccccc1 | > 35 µM (inactive) |

| Compound | AC50 |
| --- | --- |
| C=C1/C=C(\C)[C@](C)(O)C[C@H](O)CC(=O)[C@H](O)[C@@H](O)[C@H](C)C[C@H](C)OC(=O)/C(C)=C/CC/C=C/[C@@H]2O[C@H]2C[C@H](C)C1 | > 35 µM (inactive) |
| CCc1nn(-c2cc(Oc3cccc4ccccc34)nc(-c3ccccc3)n2)c(N)c1C#N | > 35 µM (inactive) |
| CCOC(=O)/C=c1\s/c(=C\c2ccc(C(=O)OC)cc2)c(=O)n1CC(=O)Nc1ccccc1 | > 35 µM (inactive) |
| Cc1nc(SCc2nc3c([N+](=O)[O-])cccc3[nH]2)c2oc3ccccc3c2n1 | > 35 µM (inactive) |
| CN(C)CCCN(C(=O)c1cc2cc([N+](=O)[O-])ccc2s1)c1nc2cc3c(cc2s1)OCCO3 | > 35 µM (inactive) |
| Cc1ccc(NC(=S)NC(NC(=O)Cc2cccc3ccccc23)C(Cl)(Cl)Cl)cc1 (stereo not drawn) | 22.9 µM |
| Cc1c(C=O)c(C=O)c(C)n1Cc1ccccc1 | > 35 µM (inactive) |
| COc1ccc(OC)c(NC(=O)c2cc3c(Cl)nc4ccccc4c3s2)c1 | > 35 µM (inactive) |
| Cc1ccc(NC(=O)c2ccc(NCC3CCCO3)c([N+](=O)[O-])c2)cc1Cl (stereo not drawn) | > 35 µM (inactive) |
| COc1cc(C(=O)Nc2cc3c(cc2N2CCCCC2)n(C)c(=O)n3C)cc(OC)c1OC | > 35 µM (inactive) |
| COc1ccc(C2Nc3ccc4ccccc4c3-c3c2c(=O)oc2ccccc32)cc1 (stereo not drawn) | 18.7 µM |
| COc1ccc(NC(=O)C(=O)N/N=C\c2ccc(CNC(=O)C(=O)Nc3ccc(C)c(C)c3)o2)c(OC)c1 | 32 µM |
| Cc1ccc(NC(=O)c2cc(N3C(=O)C=CC3=O)ccc2N2CCOCC2)cc1Cl | > 35 µM (inactive) |
| COc1cc(NC(=O)c2cccc(C)c2)ccc1NC(=O)c1cc2ccccc2o1 | > 35 µM (inactive) |
| CCSc1nnc(NC(=O)c2nc(S(=O)(=O)Cc3ccc(F)cc3)ncc2Cl)s1 | > 35 µM (inactive) |
| COc1ccc(C2CC(c3c(O)cc(C)oc3=O)=NCCS2)c(OC)c1 (stereo not drawn) | > 35 µM (inactive) |
